# Test results from ChEMBL document CHEMBL3526138, “Excretion and metabolism of milnacipran in humans after oral administration of milnacipran hydrochloride” (Drug Metab Dispos, 2012).
# Assays:
# [1] = Drug excretion in mouse urine at 100 mg/kg, po; type: ADME, organism-based; set-up: dose 100 mg/kg, route oral; details: read-out: Drug excretion
# Homo sapiens [2] = test: Half life in human assessed as radioactivity at 100 mg, po by liquid scintillation counting analysis; type: ADME, organism-based; details: in vivo
# Method in brief: (§1)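 Healthy males given single oral [14C] milnacipran hydrochloride (100 μCi; 1 μCi/mg) after breakfast. Blood drawn into chilled K3EDTA tubes pre-dose to 120 h, plasma spun ≥2,500 g 10 min 4°C and frozen -80°C. Radioactivity counted by LSC for 5 min, converted to ng equivalent/mL via specific activity. Parameters by non-compartmental analysis; subjects without emesis.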
# Plasma = test: Drug recovery in human plasma at 100 mg, po by HPLC analysis; type: ADME, organism-based; details: in vivo
# Method in brief: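 Pooled plasma extracted for metabolite profiling; recovery of radioactivity through sample processing and through Phenyl-Hexyl HPLC column (0.5-min fractions counted by LSC) expressed as % of plasma or sample radioactivity.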
# [3] = Drug excretion in human feces at 100 mg, po up to 96 hrs by liquid scintillation counting analysis; type: ADME, organism-based; details: in vivo
# Method in brief: (§2)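 Feces pooled into 24-h collections to 120 h after oral 100 mg [14C] dose, frozen -80°C, homogenised in water. Triplicate weighed aliquots combusted in sample oxidizer, counted by LSC 5 min. Excreted amount = concentration × sample weight, expressed as % of dosed radioactivity and summed cumulatively per subject.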
# [4] = Drug excretion in human feces at 100 mg, po up to 24 hrs by liquid scintillation counting analysis; type: ADME, organism-based; details: in vivo; method in brief: as §2
# [5] = Drug excretion in human urine at 100 mg, po up to 24 hrs by liquid scintillation counting analysis; type: ADME, organism-based; details: in vivo
# Method in brief: (§3)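 Urine pooled at 0-4, 4-8, 8-12, 12-24 h, then daily intervals to 120 h after single oral 100 mg [14C] milnacipran hydrochloride; frozen -80°C and counted by LSC. Excreted amount = concentration × volume, given as % of dosed radioactivity, summed cumulatively per subject.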
# Homo sapiens [6] = test: Total drug excretion in human at 100 mg, po up to 8 hrs by liquid scintillation counting analysis; type: ADME, organism-based; details: in vivo
# Method in brief: (§4)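 Mass balance after single oral 100 mg [14C] dose to healthy males: cumulative urinary plus fecal radioactivity (LSC; feces combusted first) as % of dose per subject, urine and feces collected in timed intervals to 120 h.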
# [7] = Drug excretion in human feces at 100 mg, po up to 120 hrs by liquid scintillation counting analysis; type: ADME, organism-based; details: in vivo; method in brief: as §2
# Homo sapiens [8] = test: Total drug excretion in human at 100 mg, po up to 12 hrs by liquid scintillation counting analysis; type: ADME, organism-based; details: in vivo; method in brief: as §4
# [9] = Drug excretion in human feces at 100 mg, po up to 48 hrs by liquid scintillation counting analysis; type: ADME, organism-based; details: in vivo; method in brief: as §2
# [10] = Drug excretion in human feces at 100 mg, po up to 144 hrs by liquid scintillation counting analysis; type: ADME, organism-based; details: in vivo
# Homo sapiens [11] = test: Total drug excretion in human at 100 mg, po up to 4 hrs by liquid scintillation counting analysis; type: ADME, organism-based; details: in vivo; method in brief: as §4
# Homo sapiens [12] = test: Total drug excretion in human at 100 mg, po up to 72 hrs by liquid scintillation counting analysis; type: ADME, organism-based; details: in vivo; method in brief: as §4
# [13] = Drug excretion in human urine at 100 mg, po up to 96 hrs by liquid scintillation counting analysis; type: ADME, organism-based; details: in vivo; method in brief: as §3
# Homo sapiens [14] = test: Total drug excretion in human at 100 mg, po up to 144 hrs by liquid scintillation counting analysis; type: ADME, organism-based; details: in vivo
# Homo sapiens [15] = test: Total drug excretion in human at 100 mg, po up to 96 hrs by liquid scintillation counting analysis; type: ADME, organism-based; details: in vivo; method in brief: as §4
# [16] = Drug excretion in human urine at 100 mg, po up to 8 hrs by liquid scintillation counting analysis; type: ADME, organism-based; details: in vivo; method in brief: as §3
# [17] = Drug excretion in human urine at 100 mg, po up to 4 hrs by liquid scintillation counting analysis; type: ADME, organism-based; details: in vivo; method in brief: as §3
# Homo sapiens [18] = test: Total drug excretion in human at 100 mg, po up to 24 hrs by liquid scintillation counting analysis; type: ADME, organism-based; details: in vivo; method in brief: as §4
# Homo sapiens [19] = test: AUC (0 to t) in human assessed as radioactivity at 100 mg, po by liquid scintillation counting analysis; type: ADME, organism-based, Plasma; details: in vivo; method in brief: as §1
# [20] = Drug excretion in monkey urine at 60 mg/kg, po; type: ADME, organism-based, Macaca mulatta; set-up: dose 60 mg/kg, route oral; details: rhesus monkey, read-out: Drug excretion
# [21] = Drug excretion in human urine at 100 mg, po up to 48 hrs by liquid scintillation counting analysis; type: ADME, organism-based; details: in vivo; method in brief: as §3
# Homo sapiens [22] = test: AUC (0 to infinity) in human assessed as radioactivity at 100 mg, po by liquid scintillation counting analysis; type: ADME, organism-based, Plasma; set-up: dose 100 mg, route oral, time infinity; details: in vivo; method in brief: as §1
# Homo sapiens [23] = test: Total drug excretion in human at 100 mg, po up to 48 hrs by liquid scintillation counting analysis; type: ADME, organism-based; details: in vivo; method in brief: as §4
# Homo sapiens [24] = test: Tmax in human assessed as radioactivity at 100 mg, po by liquid scintillation counting analysis; type: ADME, organism-based; details: in vivo; method in brief: as §1
# [25] = Drug excretion in human feces at 100 mg, po up to 72 hrs by liquid scintillation counting analysis; type: ADME, organism-based; details: in vivo; method in brief: as §2
# Homo sapiens [26] = test: Cmax in human assessed as radioactivity at 100 mg, po by liquid scintillation counting analysis; type: ADME, organism-based; set-up: dose 100 mg, route oral; details: in vivo; method in brief: as §1
# [27] = Drug excretion in human urine at 100 mg, po up to 120 hrs by liquid scintillation counting analysis; type: ADME, organism-based; details: in vivo; method in brief: as §3
# [28] = Drug excretion in human urine at 100 mg, po up to 12 hrs by liquid scintillation counting analysis; type: ADME, organism-based; details: in vivo; method in brief: as §3
# Homo sapiens [29] = test: Total drug excretion in human at 100 mg, po up to 120 hrs by liquid scintillation counting analysis; type: ADME, organism-based; details: in vivo; method in brief: as §4
# [30] = Drug excretion in rat urine at 100 mg/kg, po; type: ADME, organism-based; set-up: dose 100 mg/kg, route oral; details: read-out: Drug excretion
# [31] = Drug excretion in human urine at 100 mg, po up to 144 hrs by liquid scintillation counting analysis; type: ADME, organism-based; details: in vivo
# [32] = Drug excretion in human urine at 100 mg, po up to 72 hrs by liquid scintillation counting analysis; type: ADME, organism-based; details: in vivo; method in brief: as §3
compound,measurement,setting,value
CCN(CC)[14C](=O)C1(c2ccccc2)CC1CN.Cl (stereo not drawn),dose excreted,[1],63%
same,t1/2,Homo sapiens [2],7.7 h
same,Drug recovery,Plasma,99.1%
same,Drug excretion,[3],3.62%
same,Drug excretion,[4],0.407%
same,Drug excretion,[5],79.4%
same,Drug excretion,Homo sapiens [6],48.5%
same,Drug excretion,[7],3.65%
same,Drug excretion,Homo sapiens [8],60.8%
same,Drug excretion,[9],2.83%
same,Drug excretion,[10],3.65%
same,Drug excretion,Homo sapiens [11],24.8%
same,Drug excretion,Homo sapiens [12],95.4%
same,Drug excretion,[13],92.8%
same,Drug excretion,Homo sapiens [14],96.9%
same,Drug excretion,Homo sapiens [15],96.5%
same,Drug excretion,[16],48.5%
same,Drug excretion,[17],24.8%
same,Drug excretion,Homo sapiens [18],79.6%
same,AUCt,Homo sapiens [19],6446.3 ng.Eq.hr/ml
same,dose excreted,[20],40%
same,Drug excretion,[21],89.3%
same,AUC,Homo sapiens [22],7325.3 ng.Eq.hr/ml
same,Drug excretion,Homo sapiens [23],92.2%
same,Tmax,Homo sapiens [24],4.3 h
same,Drug excretion,[25],3.27%
same,Cmax,Homo sapiens [26],679 ng.Eq/ml
same,Drug excretion,[27],93.1%
same,Drug excretion,[28],60.8%
same,Drug excretion,Homo sapiens [29],96.8%
same,dose excreted,[30],63%
same,Drug excretion,[31],93.3%
same,Drug excretion,[32],92.1%
